Screening data: PubChem, Johns Hopkins Ion Channel Center
KCNQ1 inh – blocks the human KCNQ1 potassium channel | actives 1.3% (n = 310,000) | P51787 | AID 2642 | B-score at 10 µM | CHO-K1 KCNQ1, FluxOR thallium flux fluorescence; active compounds read high;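 active = compounds whose thallium flux B-score, printed positive for inhibition, exceeds three library SD while starting fluorescence stays within three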;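 note: channel opened by potassium depolarization with thallium stimulus after 20 min compound exposure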
Target sequence (P51787 whole entry, looked up): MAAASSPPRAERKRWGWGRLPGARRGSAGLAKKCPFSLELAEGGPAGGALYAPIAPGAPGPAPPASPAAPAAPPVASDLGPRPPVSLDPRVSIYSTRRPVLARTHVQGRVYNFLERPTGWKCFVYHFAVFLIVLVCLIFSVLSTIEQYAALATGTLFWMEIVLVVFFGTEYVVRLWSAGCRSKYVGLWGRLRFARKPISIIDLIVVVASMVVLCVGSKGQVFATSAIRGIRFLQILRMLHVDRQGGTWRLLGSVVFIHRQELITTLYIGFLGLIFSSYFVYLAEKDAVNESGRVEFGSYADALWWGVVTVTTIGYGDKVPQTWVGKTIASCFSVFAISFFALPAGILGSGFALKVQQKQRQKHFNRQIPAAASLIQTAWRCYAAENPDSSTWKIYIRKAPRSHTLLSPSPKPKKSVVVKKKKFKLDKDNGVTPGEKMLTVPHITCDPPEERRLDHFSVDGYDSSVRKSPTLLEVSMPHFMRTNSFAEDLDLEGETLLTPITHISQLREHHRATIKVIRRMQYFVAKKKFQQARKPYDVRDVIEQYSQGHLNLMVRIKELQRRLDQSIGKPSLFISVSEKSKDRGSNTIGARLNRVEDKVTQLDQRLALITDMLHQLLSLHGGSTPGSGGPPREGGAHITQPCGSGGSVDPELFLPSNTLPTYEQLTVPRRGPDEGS
KCNK9 inh – blocks the human KCNK9 two-pore domain potassium channel. HEK293 KCNK9, FluxOR thallium flux fluorescence; active compounds read low. B-score at 10 µM. actives 1.2% (n = 310,000);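 active = ratio B-score over 3 SD below the library mean, with starting fluorescence within 5 SD of its mean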;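 note: negative B-score means less thallium flux so channel inhibition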
Kir21 block – Kir2.1 (mouse) channel inhibition; HEK293-Kir2.1, FluxOR thallium flux fluorescence; active compounds read low; P35561; actives 0.85% (n = 310,000); B-score at 10 µM;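 active = fluorescence ratio B-score at or below minus 3 SD of library scores, with starting-brightness B-score within 2 SD, cut at about -4.2 in these data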;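 note: channel flux triggered by added potassium and thallium sulfate stimulus; B-score of peak minus minimum fluorescence over baseline after thallium stimulus; more negative B-score means stronger Kir2.1 block with less thallium influx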
KCNK3 block – human KCNK3 channel inhibition, primary screen; O14649; B-score at 10 µM; CHO-KCNK3 thallium flux, FluxOR fluorescence; active compounds read low; actives 0.84% (n = 340,000);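 active = B-score under library mean minus 4 SD, starting fluorescence ratio at most library mean plus 5 SD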;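 note: more negative B-score means stronger inhibition of thallium flux through KCNK3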
KCNQ1 act – human KCNQ1 channel potentiation or activation. P51787. CHO-K1 KCNQ1, thallium flux FluxOR fluorescence; active compounds read high. B-score at 10 µM. actives 0.35% (n = 310,000);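 active = fluorescence ratio B-score, a plate-corrected score, at least three library SD, with initial intensity B-score within 5 SD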
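Assay system: CHO-K1 cells stably expressing KCNQ1; Medium: assay buffer with matched DMSO; Also added: K+/Tl+ depolarizing stimulus; Dosing: single dose; Timing: dye 90 min, compound 20 min, room temperature; Measured by: kinetic FluxOR thallium fluorescence, 10-s 1-Hz baseline, 110-s post-stimulus read; Read-out: peak-minus-minimum fluorescence over initial fluorescence, negative-control normalized, B-scored.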
hERG rescue – hERG (human) protection from proarrhythmic block; Q12809; CHO-hERG, FluxOR thallium flux, dofetilide IC70 present; activation (rescue from dofetilide block), less the hit threshold, % at 10 µM; actives 0.51% (n = 310,000); AID 1511;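 active = activation above the mean of controls blocked by dofetilide plus 5 SD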;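 note: thallium influx through hERG after potassium depolarization seen as dye fluorescence rise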
KCNK9 inh conf – human KCNK9 inhibitor confirmation; shares compounds with KCNK9 inh; HEK293 KCNK9 cells, FluxOR thallium flux fluorescence; actives 43% (n = 4,900); inhibition, % at 10 µM; AID 492992;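 active = thallium signal inhibited by more than 5 SD of the compound-free buffer control wells, on both duplicate plates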;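 note: 0% = assay buffer control wells without compound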
Kir21 sel – mouse Kir2.1 off-target activity of KCNK9 modulators; shares compounds with KCNK9 inh; Kir2.1 cells, FluxOR thallium flux fluorescence; inhibition, % at 10 µM; actives 4% (n = 4,900); AID 492993;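 active = thallium signal drop more than 5 SD beyond the mean of the no-compound control wells, seen in both duplicate plates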;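 note: signal is fluorescence rise after thallium addition divided by baseline fluorescence; plate controls were assay buffer only for no effect and full block by chlorpromazine control for full effect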
HEK293 Tl ctr – second check of KCNK9 modulator effects in non-induced HEK293 cells; shares compounds with KCNK9 inh; FluxOR thallium flux; inhibition, % at 10 µM; actives 40% (n = 4,900);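 active = thallium signal drop beyond 5 SD of the untreated control mean, on both duplicate plates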;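 note: plate controls were buffer only IC0 wells for no effect and SID17386958 at its maximal inhibitory level for full effect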
KCNK3 confirm – confirmation of human KCNK3 two-pore domain potassium channel inhibitors; CHO-KCNK3 thallium flux, FluxOR fluorescence; 0% buffer, 100% carvedilol maximal block; actives 99% (n = 2,400); ratio percent of control, % at 10 µM; shares compounds with KCNK3 block;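 active = ratio percent of control, averaged over triplicates, above buffer control mean plus 5 SD, cut at about 64% in these data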;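 note: ratio is the fluorescence rise from min to max over baseline after thallium stimulus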
KCNK3 noninduced – counter-screen for KCNK3 inhibitors: effect in non-induced cells; actives 40% (n = 2,400); shares compounds with KCNK3 block; thallium flux ratio (lower = more inhibition) at 10 µM; AID 651747; non-induced KCNK3 parental cells, FluxOR thallium flux; active compounds read low;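 active = thallium flux ratio, averaged over three wells, more than 5 SD below the buffer control mean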;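 note: host cells are CHO cells without KCNK3 induction; ratio is peak minus trough fluorescence over baseline then normalized to buffer controls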
Numbers without * were called inactive; i = inactive; . = no result shown. Most compounds without a hit are left out; they make up all but 3.7% or so of the library.

SMILES	KCNQ1 inh	KCNK9 inh	Kir21 block	KCNK3 block	KCNQ1 act	hERG rescue	KCNK9 inh conf	Kir21 sel	HEK293 Tl ctr	others
COc1ccccc1NC(=O)c1ccc(COc2ccccc2Br)o1	i	-13.3*	-1.56	-9.97*	i	-7.3	56.0%*	i	42.5%*	KCNK3 confirm=129.7*;KCNK3 noninduced=0.154*
CC(Oc1cccc(Cl)c1)C(=O)N(C)CC(=O)Nc1ccc(N2CCOCC2)cc1 (stereo unspecified)	i	i	0.98	i	i	-20.2	.	.	.
O=C(c1ccc2c(c1)OCO2)C1CCCN(Cc2cc(F)ccc2-n2cccn2)C1 (stereo unspecified)	i	i	0.84	i	i	-15.9	.	.	.
CC(C)(C)Nc1nc(Nc2ccc([N+](=O)[O-])cc2)nc(NC(C)(C)C)n1	8*	-13*	-0.55	-11.1*	i	-10.7	46.0%*	i	34.5%*	KCNK3 confirm=128.0*;KCNK3 noninduced=0.131*
CSc1nc2ccc(NS(=O)(=O)c3ccc(Br)s3)cc2s1	6*	-8.34*	-2.77	-11.4*	i	-18.6	35.0%*	i	i	KCNK3 confirm=127.0*;KCNK3 noninduced=0.128*
COc1cccc(OC)c1C(=O)Nc1cccc(-c2nc3ccccc3[nH]2)c1	i	-12.7*	1.74	-9.9*	i	-5.9	40.0%*	i	i	KCNK3 confirm=133.3*;KCNK3 noninduced=0.117*
O=C(CCCSc1nnc(SCCCC(=O)c2ccc(F)cc2)s1)c1ccc(F)cc1	i	i	-0.2	-10.7*	i	-17.8	i	i	i	KCNK3 confirm=100.0*;KCNK3 noninduced=i
CCCn1nc(NC(=O)c2cccs2)c2cc3cc(OC)ccc3nc21	i	-10.4*	0.32	i	i	-5.2	i	i	i
O=c1nc(Nc2ccccc2)sc2ccc([N+](=O)[O-])cc12	i	i	-1.24	i	i	-6.2	.	.	.
O=C(O)c1cn[nH]c1-c1cccc([N+](=O)[O-])c1	i	i	-2.29	i	i	1.8	.	.	.
CC(C)c1ccc(NC(=O)Cn2ncn3c(cc4ccccc43)c2=O)cc1	i	i	1.1	i	i	-11.0	.	.	.
O=C(NCCNC(=O)c1ccc(-c2ccc(Cl)c(Cl)c2)o1)c1cnccn1	i	i	-2.75	i	i	-16.2	.	.	.
CSc1ccc(C(=O)C2CCCN(C(=O)c3ccsc3)C2)cc1 (stereo unspecified)	i	i	1.19	i	i	-13.8	i	i	i
O=C(Nc1nc(-c2ccccc2)cs1)NC1CCCCC1	i	i	0.1	i	i	-11.2	.	.	.
O=S(=O)(c1cccc(F)c1)N1CCN(Cc2ccc3c(c2)OCO3)CC1	i	i	1.67	i	i	-10.4	i	i	i
Cc1ccc(N2CC(C(=O)Nc3cccnc3)CC2=O)cc1C (stereo unspecified)	i	i	1.81	i	i	-6.0	.	.	.
CCOc1ccc(NS(=O)(=O)c2cc(C(=O)N(CC)CC(=O)NCc3cccs3)ccc2C)cc1	i	i	-0.21	i	i	-11.9	.	.	.
Cc1ccccc1CN1CCN(S(=O)(=O)c2cccc3nsnc23)CC1	i	i	1.12	i	i	-6.4	i	i	i
CCOC(=O)C1CCN(C(=O)c2oc3ccc(S(=O)(=O)N4CC(C)CC(C)C4)cc3c2C)CC1 (stereo unspecified)	i	i	0.41	i	i	-5.8	i	i	i
Cc1cccc(C)c1NC(=O)N1CCC(n2cnc3ccccc32)CC1	i	i	-0.38	i	i	-16.8	.	.	.
O=C(N/N=C/c1ccc(N2CCOCC2)cc1)c1ccccc1OCCOc1ccccc1	7*	-11.9*	1.57	-11.4*	i	-7.2	30.0%*	i	26.0%*	KCNK3 confirm=101.3*;KCNK3 noninduced=i
COc1cccc(NC(=O)c2ccccc2)c1	.	.	.	i	.	.	.	.	.
CCOC(=O)C1(CC)Oc2ccccc2C(c2ccc(OC)cc2)=C1C(=O)OC (stereo unspecified)	.	.	.	i	.	.	.	.	.
COc1ccc(C(=O)Nc2cccc3ccccc23)cc1	i	i	0.06	i	i	-9.2	.	.	.
c1ccc(CN2c3ccccc3-c3nc4ccccc4n3C2c2ccccn2)cc1 (stereo unspecified)	i	-13.6*	-0.37	-10.1*	i	-30.5	66.5%*	i	40.5%*	KCNK3 confirm=123.0*;KCNK3 noninduced=i
SMILES	KCNQ1 inh	KCNK9 inh	Kir21 block	KCNK3 block	KCNQ1 act	hERG rescue	KCNK9 inh conf	Kir21 sel	HEK293 Tl ctr	others
CCC(NC(=O)c1cccc(Cn2nc(C)c([N+](=O)[O-])c2C)c1)c1ccc(C(C)C)cc1 (stereo unspecified)	i	i	0.42	i	i	-8.1	i	i	i
COc1ccccc1OCC(=O)Nc1cccc(-c2nnc(-c3ccco3)o2)c1	i	-8.6*	0.72	-10.2*	i	-25.0	31.0%*	i	i	KCNK3 confirm=102.7*;KCNK3 noninduced=i
COc1cc(C)ccc1OCCCOc1ccccc1Cl	i	i	0.01	i	i	-7.1	.	.	.
N#Cc1cccc(S(=O)(=O)NCc2nnc3ccccn23)c1	.	.	.	i	.	.	.	.	.
CCN(CC)C(=O)[C@H]1C[C@H](CC(=O)NCCN2CCOCC2)C(=O)N2CCc3c([nH]c4cc(-c5ccco5)ccc34)[C@]12C	.	.	.	i	.	.	.	.	.
O=C(NCCc1ccccc1)c1ccc2nc(N3CCOCC3)sc2c1	i	i	1.01	i	i	-7.6	.	.	.
O=C(O)CCCN1C(=O)/C(=C/c2cn(-c3ccccc3)nc2-c2cccs2)SC1=S	i	i	-0.36	i	i	-26.1	.	.	.
Cc1cc(NC(=O)c2cccc(COc3ccc(Br)cc3)c2)no1	i	-11.2*	0.94	-8.88*	i	-9.2	i	i	i	KCNK3 confirm=65.3*;KCNK3 noninduced=i
Cc1ccccc1Nc1nc(N)c2ccccc2n1	i	i	-2.01	i	i	-3.6	.	.	.
